Measurements reported in ChEMBL document CHEMBL3352696, “Selective immunoproteasome inhibitors with non-peptide scaffolds identified from structure-based virtual screening” (Bioorg Med Chem Lett, 2014).
Residues, ends and D or L forms follow the SMILES beside them. *: point of attachment. Fmoc = O=C(OCC1c2ccccc2-c2ccccc21)*

Columns and labels:
Homo sapiens [1] = species: Homo sapiens; assay: Inhibition of chymotrypsin-like activity of human 20S immunoproteasome using Suc-LLVY-AMC as substrate at 5 uM after 90 mins by fluorescence assay
In short: (§1)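 Purified human 20S immunoproteasome or constitutive proteasome, 2-fold diluted in 20 mM Tris/Cl pH 8.0, 0.5 mM EDTA, 0.035% SDS, at 50 ng/well. The enzyme was preincubated with compound (5 µM, from DMSO) for 90 min at room temperature. Then 100 µM Suc-LLVY-AMC was added and AMC fluorescence (Ex 360/Em 460) was read for 90 min. […] Run in triplicate.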

Proteasome = assay: Inhibition of chymotrypsin-like activity of constitutive proteasome (unknown origin) using Suc-LLVY-AMC as substrate at 5 uM after 90 mins by fluorescence assay; assay type: subcellular; conditions: Homo sapiens; in short: as §1
Homo sapiens [2] = species: Homo sapiens; assay: Inhibition of chymotrypsin-like activity of human 20S immunoproteasome using Suc-LLVY-AMC as substrate at 1 uM after 90 mins by fluorescence assay
[3] = Inhibition of chymotrypsin-like activity of human 20S immunoproteasome using Suc-LLVY-AMC as substrate after 90 mins by fluorescence assay

Structure (SMILES)	inhibition (Homo sapiens [1])	inhibition (Proteasome)	inhibition (Homo sapiens [2])	IC50 [3]
CC[C@H](C)[C@H](NC(=O)[C@H]([C@@H](C)CC)N(C)C(C)=O)C(=O)N[C@H](C(=O)N[C@@H](CC(C)C)C(=O)[C@@]1(C)CO1)[C@@H](C)O			100%	
CC[C@@H](NC(=O)[C@@H](CC(C)C)NC(=O)OCc1ccccc1)C(=O)C(=O)NCCCN1CCOCC1	14%	6%		
Cc1ccc(-c2cc(C(=O)NC[C@@H]3CCCO3)c3cc(CNS(=O)(=O)c4cccc(Cl)c4)ccc3n2)o1	85%	20%		1.7 µM
O=C(C[C@@H]1CCN(CC2CC2)C[C@@H]1[C@H]1CC(c2ccccc2Cl)=NO1)NCCc1ccccn1	13%	14%		
NC(=O)CC[C@H](NC(=O)[C@H](Cc1cnc[nH]1)NC(=O)OCC1c2ccccc2-c2ccccc21)C(=O)N1CCC[C@H]1C(=O)O (Fmoc-His-Gln-Pro-OH)	35%	24%		
CCC[C@H]1C[C@H](C(=O)N[C@@H]([C@@H]2O[C@H](SC)[C@@H](O)[C@@H](O)[C@@H]2O)[C@@H](C)O)N(C)C1	36%	2%		22 µM

Second part, the compound after the results:

inhibition (Homo sapiens [1])	inhibition (Proteasome)	inhibition (Homo sapiens [2])	IC50 [3]	Structure (SMILES)
25%	16%			O=C1CN(/N=C/c2ccc(-c3ccc(Cl)cc3)o2)C(=O)N1CCCCN1CCN(C[C@@H](O)c2ccccc2)CC1
31%	33%			Cc1cccc(Nc2ccccc2C(=O)N[C@H](CC[S@+](C)[O-])C(=O)N[C@H](C)c2ccc(F)cc2)c1C
62%	15%		4.9 µM	Cc1ccc(CSC[C@@H](NC(=O)c2cc(-c3ccccc3)nc3ccccc23)C(=O)NCCCN2CCCC2=O)cc1
21%	2%			CCCCc1ccc2nc(-c3ccc(OC)cc3)cc(C(=O)NC[C@@H](C)C(=O)N3CCC[C@@H]3CO)c2c1
